From ChEMBL document CHEMBL2086281, “Design, synthesis and 3D-QSAR analysis of novel 2-hydrazinyl-4-morpholinothieno[3,2-d]pyrimidine derivatives as potential antitumor agents” (Eur J Med Chem, 2012) come the findings set out here.

Test [1] deals with NCI-H460. The test can be described thus: Cytotoxicity against human H460 cells assessed as growth inhibition after 72 hrs by MTT assay. The format is functional, cell-based. Conditions: NCI-H460, 72 h. An outline of the steps:
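Cells grown in MEM with 10% FBS. About 4×10^3 cells/well were pre-incubated for 24 h at 37 °C in 5% CO₂, then exposed to compound at the indicated final concentrations for 72 h. MTT was added to 5 µg/mL final for 4 h at 37 °C. IC50 is the mean of three determinations.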

Test [2] concerns HT-29. The test can be described thus: Cytotoxicity against human HT-29 cells assessed as growth inhibition after 72 hrs by MTT assay. The format is functional, cell-based. The conditions noted are these: HT-29, 72 h. Summed up: (§1)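 Cells grown in MEM with 10% FBS. About 4×10^3 cells/well were pre-incubated for 24 h at 37 °C in 5% CO₂, then exposed to compound at the indicated final concentrations for 72 h. MTT was added to 5 µg/mL final for 4 h at 37 °C. Formazan was dissolved in DMSO and read at 492 nm, with 630 nm as reference. IC50 is the mean of three determinations.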

In test [3] the test system is MDA-MB-231. The test is described as follows: Cytotoxicity against human MDA-MB-231 cells assessed as growth inhibition after 72 hrs by MTT assay. The class given is functional, cell-based. The conditions noted are these: MDA-MB-231, 72 h. Summed up:
as §1
Background: Tetrazolium dyes change colour on reduction, which living cells bring about.

Test [4] in a line: Cytotoxicity against human U87MG cells assessed as growth inhibition after 72 hrs by MTT assay. The class given is functional, cell-based, U-87MG ATCC. Conditions: U-87 MG. An outline of the steps: as §1
The subject of the next test is NCI-H1975. The test can be described thus: Cytotoxicity against human NCI-H1975 cells assessed as growth inhibition after 72 hrs by MTT assay. The class given is functional, cell-based. The conditions noted are these: NCI-H1975, 72 h. An outline of the steps:
as §1

Another test relates to A549. The test can be described thus: Cytotoxicity against human A549 cells assessed as growth inhibition after 72 hrs by MTT assay. The conditions noted are these: A549, 72 h. The class given is functional, cell-based. Summed up:
as §1

For the next test, the system named is NCI-H226. The test can be described thus: Cytotoxicity against human NCI-H226 cells assessed as growth inhibition after 72 hrs by MTT assay. The class given is functional, cell-based. The conditions noted are these: NCI-H226, 72 h. Summed up:
as §1

A further test has as its system HepG2. The test can be described thus: Cytotoxicity against human HepG2 cells assessed as growth inhibition after 72 hrs by MTT assay. Conditions: HepG2, 72 h. The class given is functional, cell-based. An outline of the steps: as §1
The next test has as its system SGC-7901. The test can be described thus: Cytotoxicity against human SGC7901 cells assessed as growth inhibition after 72 hrs by MTT assay. The format is functional, cell-based. The conditions noted are these: SGC-7901, 72 h. Summed up:
as §1

In test [5] the test system is NCI-H460. The test can be described thus: Ratio of GDC-0941 IC50 to compound IC50 for human H460 cells assessed as growth inhibition after 72 hrs by MTT assay. The class given is functional.
For test [6], the system named is HT-29. The test is described as follows: Ratio of GDC-0941 IC50 to compound IC50 for human HT-29 cells assessed as growth inhibition after 72 hrs by MTT assay. The format is functional.
The subject of test [7] is MDA-MB-231. The test is described as follows: Ratio of GDC-0941 IC50 to compound IC50 for human MDA-MB-231 cells assessed as growth inhibition after 72 hrs by MTT assay. The format is functional.

For the compound `Fc1cccc(Cn2cc(/C=N/Nc3nc(N4CCOCC4)c4sccc4n3)c3ccccc32)c1`, the IC50 in the test with NCI-H460 [1] (read-out: IC50) is 230 nM; with NCI-H460 [1] (read-out: pIC50 (converted)), 224 nM; in the test on HT-29 [2], 390 nM; in the test on MDA-MB-231 [3] it was 1110 nM; in test [4], 12600 nM; with NCI-H1975, 19000 nM. For the same compound, the IC50 in the test with A549 worked out at 8700 nM; in the test on NCI-H226, 910 nM; with HepG2, 1100 nM; with SGC-7901 it was 800 nM. Moreover, the “Ratio IC50” value turned out to be 3.8 in the test on NCI-H460 [5], 1.7 with HT-29 [6] and 66.5 with MDA-MB-231 [7].

Take `CS(=O)(=O)N1CCN(Cc2cc3nc(-c4cccc5[nH]ncc45)nc(N4CCOCC4)c3s2)CC1` [PICTILISIB]: the IC50 in the test with HT-29 [2] is 660 nM; with MDA-MB-231 [3], 73800 nM; in [4], 7770 nM; with NCI-H1975, 270 nM; in the test with A549, 6900 nM; with NCI-H226 it was 2900 nM. The IC50 with HepG2 came out at 1000 nM; in the test with SGC-7901, 1800 nM.
